Source: ChEMBL document CHEMBL4270555, “Synthesis and biological evaluation of magnolol derivatives as melatonergic receptor agonists with potential use in depression” (Eur J Med Chem, 2018)
Active and inactive are the calls of the source. The calls are words filed in the database; no cut-off is given here.

How the values were obtained:
[1] = Retention time of the compound by UPLC-IT-TOF-MS analysis; assay type: physicochemical
Method in brief: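 Retention on C18 column (100 × 2.1 mm, 1.8 µm) at 30 °C; mobile phase A 0.05% formic acid in water, B 0.05% formic acid in acetonitrile, 0.2 mL/min, linear 5–100% B over 0–18.0 min; IT-TOF-MS detection in positive and negative modes.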

[2] = Drug level in Sprague-Dawley rat urine treated with Magnolol-4'-O-beta-D-glucopyranoside at 100 mg/kg, po by UPLC-IT-TOF-MS analysis; assay type: ADME, organism-based; conditions: in vivo
Method in brief: (§1)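 Rats (n = 6) housed in metabolic cages received 100.0 mg/kg orally; controls received 0.5% CMC-Na. Plasma, urine and faeces were collected and analyzed by LC-IT-TOF-MS on a C18 column at 30 °C. Gradient 5–100% acetonitrile with 0.05% formic acid over 18 min at 0.2 mL/min; positive and negative ion MS/MS.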

[3] = molecular target: Melatonin receptor type 1A (Homo sapiens, UniProt P48039); assay: Agonist activity at human MT1 receptor expressed in HEK293 cells at 1 mM after 24 hrs by Fluo-8 dye-based calcium assay relative to control; assay type: functional, cell-based
Sequence of Melatonin receptor type 1A (P48039 whole entry): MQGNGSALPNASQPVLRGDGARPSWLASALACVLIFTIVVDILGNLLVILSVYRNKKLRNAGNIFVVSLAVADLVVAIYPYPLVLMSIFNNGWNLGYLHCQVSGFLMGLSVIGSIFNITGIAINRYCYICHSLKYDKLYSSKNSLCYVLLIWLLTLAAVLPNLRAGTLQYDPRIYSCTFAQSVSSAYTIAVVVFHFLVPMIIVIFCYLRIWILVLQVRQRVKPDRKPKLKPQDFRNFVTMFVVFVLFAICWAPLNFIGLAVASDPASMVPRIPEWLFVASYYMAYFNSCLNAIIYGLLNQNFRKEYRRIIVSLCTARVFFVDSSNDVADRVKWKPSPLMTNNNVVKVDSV
Method in brief: (§2)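 Fluo-8 calcium assay in HEK293 cells stably expressing human MT1 or MT2, seeded 4×10^4/well and incubated 24 h. Compounds tested at 1.00 mM, agomelatine positive control at 3.33 µM; fluorescence at ex 485/em 525 nm. Agonism expressed as mean ± SD, n = 3.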

[4] = molecular target: T1, Melatonin receptor type 1B (Homo sapiens) (UniProt P49286); assay: Agonist activity at human MT2 receptor expressed in HEK293 cells at 1 mM after 24 hrs by Fluo-8 dye-based calcium assay relative to control; assay type: functional, cell-based; method in brief: as §2
T1 sequence (whole entry): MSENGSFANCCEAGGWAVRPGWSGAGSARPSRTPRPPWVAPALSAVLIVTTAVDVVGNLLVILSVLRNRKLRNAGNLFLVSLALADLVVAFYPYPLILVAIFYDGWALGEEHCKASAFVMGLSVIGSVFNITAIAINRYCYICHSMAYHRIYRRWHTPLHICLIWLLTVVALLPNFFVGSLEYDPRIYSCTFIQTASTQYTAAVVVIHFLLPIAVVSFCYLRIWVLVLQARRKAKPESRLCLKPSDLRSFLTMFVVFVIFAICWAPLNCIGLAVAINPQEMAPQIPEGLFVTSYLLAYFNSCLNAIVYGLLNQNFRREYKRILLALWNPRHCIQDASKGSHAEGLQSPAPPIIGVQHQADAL

Mus musculus [5] = assay: Antidepressant activity in Kunming mouse assessed as decrease in immobility time at 20 mg/kg, po by tail suspension test; assay type: functional, organism-based
Method in brief: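 Male Kunming mice (18–20 g), dosed orally and tested acoustically and visually isolated. Each was suspended 50 cm above a wooden box by tape placed about 1 cm from the tail tip for 6 min. Immobility (s) over the last 4 min was recorded automatically by video tracking; n = 10, mean ± SEM vs vehicle.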

[6] = Drug level in Sprague-Dawley rat feces treated with Magnolol-4'-O-beta-D-glucopyranoside at 100 mg/kg, po by UPLC-IT-TOF-MS analysis; assay type: ADME, organism-based; conditions: in vivo; method in brief: as §1
[7] = molecular target: T1, Melatonin receptor type 1B (Homo sapiens); assay: Potency index, ratio of compound effect to magnolol effect for human MT2 receptor; assay type: functional
Mus musculus [8] = assay: Antidepressant activity in Kunming mouse assessed as decrease in immobility duration at 20 mg/kg, po by forced swim test; assay type: functional, organism-based
Method in brief: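 Male Kunming mice (18–20 g), group-housed at 22 ± 2 °C on a 12 h light/dark cycle, dosed orally. Each mouse was placed in a glass cylinder (25 cm high, 15 cm diameter) holding 10 cm of water at 25 ± 1 °C and made to swim for 6 min. Immobility over the last 4 min was scored automatically by video tracking; n = 10, mean ± SEM vs vehicle.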

[9] = Drug level in Sprague-Dawley rat plasma treated with Magnolol-4'-O-beta-D-glucopyranoside at 100 mg/kg, po by UPLC-IT-TOF-MS analysis; assay type: ADME, organism-based; conditions: in vivo; method in brief: as §1

Compound | Retention_time [1] [min] | Drug metabolism [2] | Activity [3] [%] | Activity [4] [%] | also measured
C=CC(O)c1ccc(O[C@@H]2O[C@H](CO)[C@@H](O)[C@H](O)[C@H]2O)c(-c2cc(C(O)CC)ccc2OS(=O)(=O)O)c1 (some centres undefined) | 7.39 | Metabolite_Detected | – | – | –
C=CCc1ccc(O)c(-c2cc(CC=C)ccc2OC(=O)c2ccccc2)c1 | – | – | -6.5 | -0.04 | –
COc1ccc2cccc(CCNC(C)=O)c2c1 | – | – | – | – | Activity (Mus musculus [5]): Active
C=CC(O)c1ccc(O)c(-c2cc(C(O)C=C)ccc2O)c1 (centres undefined) | 11.06 | Metabolite_Detected | – | – | Drug metabolism [6]: Metabolite_Detected
C=CCc1ccc(O)c(-c2cc(CC=C)ccc2OC(=O)CCCl)c1 | – | – | 21 | 30.1 | –
C=CCc1ccc(OC)c(-c2cc(CC=C)ccc2O[C@@H]2O[C@H](C(=O)O)[C@@H](O)[C@H](O)[C@H]2O)c1 | 12.4 | Metabolite_Detected | – | – | –
C=CCc1ccc(OC(=O)c2ccccc2)c(-c2cc(CC=C)ccc2O[C@@H]2O[C@H](CO)[C@@H](O)[C@H](O)[C@H]2O)c1 | – | – | 13.2 | -5.71 | –
C=CC(=O)c1ccc(O[C@@H]2O[C@H](CO)[C@@H](O)[C@H](O)[C@H]2O)c(-c2cc(C(O)C=C)ccc2O)c1 (some centres undefined) | 10.88 | Metabolite_Detected | – | – | –
C=CC(O)c1ccc(O[C@@H]2O[C@H](C(=O)O)[C@@H](O)[C@H](O)[C@H]2O)c(-c2cc(CC(C)O)ccc2OC)c1 (some centres undefined) | 8.7 | Metabolite_Detected | – | – | –
C=CCc1ccc(O)c(-c2cc(C(=O)C=C)ccc2O[C@@H]2O[C@H](CO)[C@@H](O)[C@H](O)[C@H]2O)c1 | 10.59 | Metabolite_Detected | – | – | –
C=CCc1ccc(O)c(-c2cc(CC=C)ccc2OC(C)=O)c1 | – | – | 91.4 | 77.6 | –
C=CCc1ccc(O)c(-c2cc(CC=C)ccc2OC(=O)c2ccc(N)cc2)c1 | – | – | -1.55 | 5.17 | –
C=CCc1ccc(OC(=O)C=C)c(-c2cc(CC=C)ccc2OC(=O)C=C)c1 | – | – | 0.04 | 4.57 | –
C=CCc1ccc(O)c(-c2cc(CC=C)ccc2OC(=O)CCCCl)c1 | – | – | 32 | 69.7 | Ratio [7]: 3.5 to 4.5
C=CCc1ccc(OS(=O)(=O)O)c(-c2cc(C(O)C=C)ccc2O[C@@H]2O[C@H](CO)[C@@H](O)[C@H](O)[C@H]2O)c1 (some centres undefined) | 9.24 | – | – | – | Drug metabolism [6]: Metabolite_Detected
C=CCc1ccc(OC(=O)CCCCl)c(-c2cc(CC=C)ccc2OC(=O)CCCCl)c1 | – | – | 8.14 | 2.11 | –
C=CCc1ccc(O[C@@H]2O[C@H](C(=O)O)[C@@H](O)[C@H](O)[C@H]2O)c(-c2cc(CC=C)ccc2O[C@@H]2O[C@H](CO)[C@@H](O)[C@H](O)[C@H]2O)c1 | 9.94 | Metabolite_Detected | – | – | Drug metabolism [6]: Metabolite_Detected
C=CCc1ccc(O[C@@H]2O[C@H](COC(C)=O)[C@@H](OC(C)=O)[C@H](OC(C)=O)[C@H]2OC(C)=O)c(-c2cc(CC=C)ccc2O[C@@H]2O[C@H](COC(C)=O)[C@@H](OC(C)=O)[C@H](OC(C)=O)[C@H]2OC(C)=O)c1 | – | – | 7.09 | 0.04 | –
C=CCc1ccc(OC(C)=O)c(-c2cc(CC=C)ccc2OC(C)=O)c1 | – | – | -1.86 | -2.52 | –
C=CCc1ccc(O)c(-c2cc(C(O)C=C)ccc2O[C@@H]2O[C@H](CO)[C@@H](O)[C@H](O)[C@H]2O)c1 (some centres undefined) | 9.15 | Metabolite_Detected | – | – | –
C=CCc1ccc(O[C@@H]2O[C@H](CO)[C@@H](O)[C@H](O)[C@H]2O)c(-c2cc(CC=C)ccc2O[C@@H]2O[C@H](CO)[C@@H](O)[C@H](O)[C@H]2O)c1 | 10.63 | Metabolite_Detected | 2.97 | 10.8 | Drug metabolism [6]: Metabolite_Detected
C=CC(O)c1ccc(O[C@@H]2O[C@H](C(=O)O)[C@@H](O)[C@H](O)[C@H]2O)c(-c2cc(C(O)CC)ccc2O[C@@H]2O[C@H](CO)[C@@H](O)[C@H](O)[C@H]2O)c1 (some centres undefined) | 6.75 | Metabolite_Detected | – | – | Drug metabolism [6]: Metabolite_Detected

Compound | Retention_time [1] [min] | Drug metabolism [2] | Activity [3] [%] | Activity [4] [%] | also measured
C=CCc1ccc(OC(=O)/C=C/c2cccc(F)c2)c(-c2cc(CC=C)ccc2O[C@@H]2O[C@H](CO)[C@@H](O)[C@H](O)[C@H]2O)c1 | – | – | 5.3 | -10.5 | –
C=CCc1ccc(O)c(-c2cc(CC=C)ccc2OC(=O)/C=C/c2ccccc2)c1 | – | – | 56.8 | 25.6 | –
C=CC(O)c1ccc(O)c(-c2cc(CCC)ccc2OS(=O)(=O)O)c1 (centres undefined) | 7.55 | – | – | – | Drug metabolism [6]: Metabolite_Detected
C=CCc1ccc(O)c(-c2cc(CC=C)ccc2O)c1 [MAGNOLOL] | 14.33 | Metabolite_Detected | 40.2 | 20 | Drug metabolism [6]: Metabolite_Detected
C=CC(=O)c1ccc(O)c(-c2cc(C(=O)CC)ccc2OS(=O)(=O)O)c1 | 9.05 | Metabolite_Detected | – | – | –
C=CC(O)c1ccc(O[C@@H]2O[C@H](CO)[C@@H](O)[C@H](O)[C@H]2O)c(-c2cc(CCC)ccc2OS(=O)(=O)O)c1 (some centres undefined) | 6.91 | – | – | – | Drug metabolism [6]: Metabolite_Detected
C=CCc1ccc(OC(=O)/C=C/c2ccccc2)c(-c2cc(CC=C)ccc2OC(=O)/C=C/c2ccccc2)c1 | – | – | 28.3 | 3.34 | –
CNCCC(Oc1ccc(C(F)(F)F)cc1)c1ccccc1 (centres undefined) | – | – | – | – | Activity (Mus musculus [8]): Active; Activity (Mus musculus [5]): Active
C=CCc1ccc(O)c(-c2cc(CC=C)ccc2O[C@@H]2O[C@H](COC(C)=O)[C@@H](OC(C)=O)[C@H](OC(C)=O)[C@H]2O)c1 | – | – | 11 | 19.1 | –
C=CCc1ccc(O[C@@H]2O[C@H](CO)[C@@H](O)[C@H](O)[C@H]2O)c(-c2cc(C(O)C=C)ccc2O[C@@H]2O[C@H](C(=O)O)[C@@H](O)[C@H](O)[C@H]2O)c1 (some centres undefined) | 7.79 | Metabolite_Detected | – | – | Drug metabolism [6]: Metabolite_Detected
C=CCc1ccc(O)c(-c2cc(CC=C)ccc2O[C@@H]2O[C@H](CO)[C@@H](OC(C)=O)[C@H](OC(C)=O)[C@H]2O)c1 | – | – | 31 | 89 | Ratio [7]: 3.5 to 4.5
C=CCc1ccc(OC(=O)c2ccccc2)c(-c2cc(CC=C)ccc2OC(=O)c2ccccc2)c1 | – | – | -5.93 | -1.72 | –
C=CCc1ccc(O)c(-c2cc(CC=C)ccc2OS(=O)(=O)O)c1 | 11.49 | – | – | – | Drug metabolism [6]: Metabolite_Detected
C=CC(=O)c1ccc(O[C@@H]2O[C@H](C(=O)O)[C@@H](O)[C@H](O)[C@H]2O)c(-c2cc(C(O)C=C)ccc2O)c1 (some centres undefined) | 9.47 | Metabolite_Detected | – | – | –
Oc1ccc(CC2CO2)cc1-c1cc(CC2CO2)ccc1O (centres undefined) | – | – | 2.18 | -3.39 | –
C=CCc1ccc(OC(=O)/C=C/c2ccccc2)c(-c2cc(CC=C)ccc2O[C@@H]2O[C@H](CO)[C@@H](O)[C@H](O)[C@H]2O)c1 | – | – | 50.3 | -10.1 | –
C=CCc1ccc(O)c(-c2cc(CC3CO3)ccc2O)c1 (centres undefined) | – | – | 53.8 | -3.08 | –
C=CCc1ccc(OC)c(-c2cc(CC=C)ccc2O[C@@H]2O[C@H](CO)[C@@H](O)[C@H](O)[C@H]2O)c1 | 11.32 | Metabolite_Detected | – | – | Drug metabolism [9]: Metabolite_Detected; Drug metabolism [6]: Metabolite_Detected
C=CCc1ccc(O)c(-c2cc(CC=C)ccc2OC(=O)C=C)c1 | – | – | 1.31 | 2.93 | –
C=CCc1ccc(O)c(-c2cc(CC=C)ccc2O[C@@H]2O[C@H](COC(C)=O)[C@@H](OC(C)=O)[C@H](OC(C)=O)[C@H]2OC(C)=O)c1 | – | – | -0.58 | -2.09 | –
C=CCc1ccc(O[C@@H]2O[C@H](CO)[C@@H](O)[C@H](O)[C@H]2O)c(-c2cc(CC=C)ccc2OS(=O)(=O)O)c1 | 8.17 | – | – | – | Drug metabolism [6]: Metabolite_Detected
